In ChEMBL document CHEMBL1122917, “Vinblastin-23-oyl amino acid derivatives: chemistry, physicochemical data, toxicity, and antitumor activities against P388 and L1210 leukemias” (J Med Chem, 1985):

Columns and labels:
Type in all cases: functional
Mus musculus [1] = assay: Number of survivors on 30th day at dose 6 mg/kg/day in 10 mice implanted with P388 leukemia cell line
Mus musculus [2] = assay: Percent increase in life span at dose 9 mg/kg/day in 10 mice implanted with P388 leukemia cell line
Summary of the method: (§1)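 Female DBA2 mice inoculated iv on day 0 with 10^4 P388 cells; single iv treatment on day 1 with drug as sulfate salt in physiological saline. Survival followed; %ILS from all deaths and survivors as (T/C × 100) − 100, maximal MST 30 days; survivors counted on days 30 and 60. Most experiments confirmed three times.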

Mus musculus [3] = assay: Number of survivors on 30th day at dose 5 mg/kg/day in 10 mice implanted with P388 leukemia cell line
Mus musculus [4] = assay: Percent increase in life span at dose 6 mg/kg/day in 10 mice implanted with P388 leukemia cell line; summary of the method: as §1
Mus musculus [5] = assay: Number of survivors of DBA2 mice on 60th day after inoculation with L1210 leukemia cell line intravenously at a dose of 6 mg/kg/day; 0/10; conditions: route intravenous
Mus musculus [6] = assay: Number of survivors on 30th day at dose 8 mg/kg/day in 10 mice implanted with P388 leukemia cell line
Mus musculus [7] = assay: Number of survivors of DBA2 mice on 60th day after inoculation with L1210 leukemia cell line intravenously at a dose of 7 mg/kg/day; 0/10; conditions: route intravenous
Mus musculus [8] = assay: Percent increase in life span at dose 3 mg/kg/day in 10 mice implanted with P388 leukemia cell line; summary of the method: as §1
Mus musculus [9] = assay: Number of survivors on 30th day at dose 7 mg/kg/day in 10 mice implanted with P388 leukemia cell line
Mus musculus [10] = assay: Number of survivors on 60th day at dose 7 mg/kg/day in 10 mice implanted with P388 leukemia cell line; summary of the method: as §1
Mus musculus [11] = assay: Number of survivors of DBA2 mice on 30th day after inoculation with L1210 leukemia cell line intravenously at a dose of 7 mg/kg/day; 0/10; conditions: route intravenous
Mus musculus [12] = assay: Percent increase in life span at dose 8 mg/kg/day in 10 mice implanted with P388 leukemia cell line; summary of the method: as §1
Mus musculus [13] = assay: Number of survivors on 30th day at dose 9 mg/kg/day in 10 mice implanted with P388 leukemia cell line
Mus musculus [14] = assay: Percent increase in life span of DBA2 mice after inoculation with L1210 leukemia intravenously at a dose of 6 mg/kg per day; conditions: route intravenous
Summary of the method: (§2)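 Female DBA2 mice inoculated iv on day 0 with 10^4 L1210 cells; drugs given iv as sulfate salts in physiological saline, mostly once on day 1. %ILS from all deaths and survivors as (T/C × 100) − 100; survivors scored on days 30 and 60.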

Mus musculus [15] = assay: Number of survivors on 60th day at dose 6 mg/kg/day in 10 mice implanted with P388 leukemia cell line
Mus musculus [16] = assay: Number of survivors on 60th day at dose 8 mg/kg/day in 10 mice implanted with P388 leukemia cell line; summary of the method: as §1
Mus musculus [17] = assay: Percent increase in life span at dose 7 mg/kg/day in 10 mice implanted with P388 leukemia cell line; summary of the method: as §1
Mus musculus [18] = assay: Percent increase in life span of DBA2 mice after inoculation with L1210 leukemia intravenously at a dose of 7 mg/kg per day; conditions: route intravenous; summary of the method: as §2
Mus musculus [19] = assay: Percent increase in life span at dose 5 mg/kg/day in 10 mice implanted with P388 leukemia cell line; summary of the method: as §1
Mus musculus [20] = assay: Number of survivors of DBA2 mice on 30th day after inoculation with L1210 leukemia cell line intravenously at a dose of 6 mg/kg/day; 0/10; conditions: route intravenous
Mus musculus [21] = assay: Number of survivors on 60th day at dose 9 mg/kg/day in 10 mice implanted with P388 leukemia cell line
Mus musculus [22] = assay: Number of survivors on 30th day at dose 3 mg/kg/day in 10 mice implanted with P388 leukemia cell line; 0/10
Mus musculus [23] = assay: Number of survivors on 60th day at dose 3 mg/kg/day in 10 mice implanted with P388 leukemia cell line
Mus musculus [24] = assay: Number of survivors on 60th day at dose 5 mg/kg/day in 10 mice implanted with P388 leukemia cell line
Mus musculus [25] = assay: Percent increase in life span at dose 40 mg/kg/day in 10 mice implanted with P388 leukemia cell line; summary of the method: as §1
Mus musculus [26] = assay: Number of survivors on 60th day at dose 20 mg/kg/day in 10 mice implanted with P388 leukemia cell line; 0/10
Mus musculus [27] = assay: Number of survivors on 60th day at dose 40 mg/kg/day in 10 mice implanted with P388 leukemia cell line; 0/10
Mus musculus [28] = assay: Number of survivors on 30th day at dose 40 mg/kg/day in 10 mice implanted with P388 leukemia cell line; 0/10
Mus musculus [29] = assay: Percent increase in life span of DBA2 mice after inoculation with L1210 leukemia intravenously at a dose of 40 mg/kg per day; conditions: route intravenous
Mus musculus [30] = assay: Number of survivors of DBA2 mice on 60th day after inoculation with L1210 leukemia cell line intravenously at a dose of 40 mg/kg/day; 0/10; conditions: route intravenous
Mus musculus [31] = assay: Number of survivors of DBA2 mice on 60th day after inoculation with L1210 leukemia cell line intravenously at a dose of 45 mg/kg/day; 0/10; conditions: route intravenous
Mus musculus [32] = assay: Number of survivors on 30th day at dose 50 mg/kg/day in 9 mice implanted with P388 leukemia cell line; 0/9
Mus musculus [33] = assay: Number of survivors on 60th day at dose 30 mg/kg/day in 10 mice implanted with P388 leukemia cell line; 0/10
Mus musculus [34] = assay: Number of survivors on 30th day at dose 45 mg/kg/day in 10 mice implanted with P388 leukemia cell line; 2/10
Mus musculus [35] = assay: Percent increase in life span at dose 45 mg/kg/day in 10 mice implanted with P388 leukemia cell line
Mus musculus [36] = assay: Percent increase in life span at dose 50 mg/kg/day in 10 mice implanted with P388 leukemia cell line; summary of the method: as §1
Mus musculus [37] = assay: Number of survivors on 60th day at dose 50 mg/kg/day in 9 mice implanted with P388 leukemia cell line; 0/9
Mus musculus [38] = assay: Number of survivors on 60th day at dose 45 mg/kg/day in 10 mice implanted with P388 leukemia cell line; 0/10
Mus musculus [39] = assay: Number of survivors of DBA2 mice on 30th day after inoculation with L1210 leukemia cell line intravenously at a dose of 40 mg/kg/day; 0/10; conditions: route intravenous
Mus musculus [40] = assay: Percent increase in life span at dose 30 mg/kg/day in 10 mice implanted with P388 leukemia cell line; summary of the method: as §1
Mus musculus [41] = assay: Number of survivors of DBA2 mice on 30th day after inoculation with L1210 leukemia cell line intravenously at a dose of 45 mg/kg/day; 0/10; conditions: route intravenous
Mus musculus [42] = assay: Number of survivors on 30th day at dose 20 mg/kg/day in 10 mice implanted with P388 leukemia cell line; 0/10
Mus musculus [43] = assay: Percent increase in life span at dose 20 mg/kg/day in 10 mice implanted with P388 leukemia cell line; summary of the method: as §1
Mus musculus [44] = assay: Number of survivors on 30th day at dose 30 mg/kg/day in 10 mice implanted with P388 leukemia cell line; 1/10
Mus musculus [45] = assay: Percent increase in life span of DBA2 mice after inoculation with L1210 leukemia intravenously at a dose of 45 mg/kg per day; conditions: route intravenous; summary of the method: as §2

`CC[C@H](C)[C@H](NC(=O)[C@@]1(O)[C@H](O)[C@]2(CC)C=CCN3CC[C@@]4(c5cc([C@@]6(C(=O)OC)C[C@H]7C[N@](CCc8c6[nH]c6ccccc86)C[C@](O)(CC)C7)c(OC)cc5N(C)[C@@]14C)[C@@H]32)C(=O)OC` showed a Survivors (Mus musculus [1]) of 3, an ILS at 9 mg/kg/day (Mus musculus [2]) of 48.3% and a Survivors (Mus musculus [3]) of 3. The ILS at 6 mg/kg/day (Mus musculus [4]) was 118%, the Survivors (Mus musculus [5]) was 0 and the Survivors (Mus musculus [6]) was 3. For the same molecule, the Survivors (Mus musculus [7]) was 0, the ILS at 3 mg/kg/day (Mus musculus [8]) was 41.3% and the Survivors (Mus musculus [9]) was 5. It also gave a Survivors (Mus musculus [10]) of 2, a Survivors (Mus musculus [11]) of 0 and an ILS at 8 mg/kg/day (Mus musculus [12]) of 149%. It also gave a Survivors (Mus musculus [13]) of 4, an ILS at 6 mg/kg/day (Mus musculus [14]) of 65.7% and a Survivors (Mus musculus [15]) of 0. It also gave a Survivors (Mus musculus [16]) of 3, an ILS at 7 mg/kg/day (Mus musculus [17]) of 164% and an ILS at 7 mg/kg/day (Mus musculus [18]) of 64%. For the same molecule, the ILS at 5 mg/kg/day (Mus musculus [19]) was 66.5%, the Survivors (Mus musculus [20]) was 0 and the Survivors (Mus musculus [21]) was 4. The Survivors (Mus musculus [22]) was 0, the Survivors (Mus musculus [23]) was 0 and the Survivors (Mus musculus [24]) was 1.

Work on `CCOC(=O)[C@@H](Cc1c[nH]c2ccccc12)NC(=O)[C@@]1(O)[C@H](O)[C@]2(CC)C=CCN3CC[C@@]4(c5cc([C@@]6(C(=O)OC)C[C@H]7C[N@](CCc8c6[nH]c6ccccc86)C[C@](O)(CC)C7)c(OC)cc5N(C)[C@@]14C)[C@@H]32` yielded an ILS at 40 mg/kg/day (Mus musculus [25]) of 53.8%, a Survivors (Mus musculus [26]) of 0 and a Survivors (Mus musculus [27]) of 0. It also gave a Survivors (Mus musculus [28]) of 0, an ILS at 40 mg/kg/day (Mus musculus [29]) of 21.8% and a Survivors (Mus musculus [30]) of 0. For the same molecule, the Survivors (Mus musculus [31]) was 0, the Survivors (Mus musculus [32]) was 0 and the Survivors (Mus musculus [33]) was 0. It also gave a Survivors (Mus musculus [34]) of 2, an ILS at 45 mg/kg/day (Mus musculus [35]) of 85% and an ILS at 50 mg/kg/day (Mus musculus [36]) of 59%. For the same molecule, the Survivors (Mus musculus [37]) was 0, the Survivors (Mus musculus [38]) was 0 and the Survivors (Mus musculus [39]) was 0. The ILS at 30 mg/kg/day (Mus musculus [40]) was 41.4%, the Survivors (Mus musculus [41]) was 0 and the Survivors (Mus musculus [42]) was 0. For the same molecule, the ILS at 20 mg/kg/day (Mus musculus [43]) was 18.7%, the Survivors (Mus musculus [44]) was 1 and the ILS at 45 mg/kg/day (Mus musculus [45]) was 34.6%.
